Consider 2 compounds from ChEMBL document CHEMBL3997791, “Nanomolar-Potency Aminophenyl-1,3,5-triazine Activators of the Cystic Fibrosis Transmembrane Conductance Regulator (CFTR) Chloride Channel for Prosecretory Therapy of Dry Eye Diseases” (J Med Chem, 2017).

Data set [1] deals with Cystic fibrosis transmembrane conductance regulator (Homo sapiens, UniProt P13569). Briefly: Activation of human CFTR expressed in forskolin-stimulated basolateral membrane permeabilized FRT cells co-expressing YFP assessed as increase in short-circuit current by voltage clamp method. Type of data set: cell-based. Summed up: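 Ussing chamber with FRT cells co-expressing human wild-type CFTR and YFP. Basolateral side had HCO3−-buffered solution and the apical side half-Cl− solution. The basolateral membrane was permeabilized with 250 µg/mL amphotericin B. Solutions were gassed with 95% O2/5% CO2 at 37 °C. A low forskolin concentration was added first, then cumulative compound additions, then maximal forskolin and 10 µM CFTRinh-172; n = 3.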
Cystic fibrosis transmembrane conductance regulator, sequence (P13569 whole entry, looked up): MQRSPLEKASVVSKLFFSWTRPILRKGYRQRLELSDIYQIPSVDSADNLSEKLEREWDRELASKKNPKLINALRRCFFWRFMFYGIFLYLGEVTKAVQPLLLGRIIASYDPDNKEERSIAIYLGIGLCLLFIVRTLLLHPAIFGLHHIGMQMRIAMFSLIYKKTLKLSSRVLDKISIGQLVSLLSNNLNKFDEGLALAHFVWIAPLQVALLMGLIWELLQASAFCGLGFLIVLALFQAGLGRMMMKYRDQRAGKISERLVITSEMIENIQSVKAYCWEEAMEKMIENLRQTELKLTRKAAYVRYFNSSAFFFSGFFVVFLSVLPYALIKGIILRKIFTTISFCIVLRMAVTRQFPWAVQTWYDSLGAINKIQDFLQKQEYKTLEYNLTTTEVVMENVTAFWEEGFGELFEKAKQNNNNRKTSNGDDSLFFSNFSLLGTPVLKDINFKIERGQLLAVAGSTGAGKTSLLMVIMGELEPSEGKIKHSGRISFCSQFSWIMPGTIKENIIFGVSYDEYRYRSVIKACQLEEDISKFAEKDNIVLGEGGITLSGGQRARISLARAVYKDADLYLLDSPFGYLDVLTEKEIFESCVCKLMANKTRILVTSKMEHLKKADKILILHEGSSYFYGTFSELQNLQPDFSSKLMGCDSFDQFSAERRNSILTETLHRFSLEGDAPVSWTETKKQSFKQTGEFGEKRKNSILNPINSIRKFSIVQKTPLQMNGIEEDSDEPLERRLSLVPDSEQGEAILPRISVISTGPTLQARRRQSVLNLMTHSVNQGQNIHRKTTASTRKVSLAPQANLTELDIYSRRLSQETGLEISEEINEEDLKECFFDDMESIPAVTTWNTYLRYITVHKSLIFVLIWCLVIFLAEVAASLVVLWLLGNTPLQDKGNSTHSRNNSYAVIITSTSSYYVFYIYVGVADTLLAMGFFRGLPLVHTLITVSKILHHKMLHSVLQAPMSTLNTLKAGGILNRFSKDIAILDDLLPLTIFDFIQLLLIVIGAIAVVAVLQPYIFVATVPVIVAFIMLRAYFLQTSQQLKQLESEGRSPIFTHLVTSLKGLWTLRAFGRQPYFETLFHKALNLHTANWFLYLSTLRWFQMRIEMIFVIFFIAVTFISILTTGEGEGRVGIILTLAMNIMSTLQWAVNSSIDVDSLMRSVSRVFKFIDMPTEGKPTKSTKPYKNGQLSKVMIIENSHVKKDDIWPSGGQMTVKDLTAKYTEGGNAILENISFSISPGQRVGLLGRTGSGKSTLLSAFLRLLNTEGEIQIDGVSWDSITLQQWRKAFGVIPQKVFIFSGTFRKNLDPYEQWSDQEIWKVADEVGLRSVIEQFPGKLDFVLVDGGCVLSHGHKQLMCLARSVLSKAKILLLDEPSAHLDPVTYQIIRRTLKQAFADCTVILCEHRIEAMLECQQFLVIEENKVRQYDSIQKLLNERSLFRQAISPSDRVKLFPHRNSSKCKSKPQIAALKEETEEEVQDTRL

Data set [2] can be described thus: Elevation of forskolin-stimulated cAMP level in Fischer rat thyroid cells co-expressing YFP and human CFTR at 10 uM incubated for 10 mins by immunoassay. Type of data set: ADME, cell-based. As to conditions: thyroid cell. The procedure, abridged: (§1)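 FRT cells expressing wild-type CFTR in 12-well plates, PBS-washed, incubated 10 min with 10 μM compound without or with 90 nM forskolin; references were forskolin alone (90 nM, 20 μM) and 20 μM forskolin + 100 μM IBMX. Lysates assayed for cAMP by immunoassay; mean ± SEM, n = 4.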
In general terms: Changes in cAMP serve as a functional read-out for many G protein-coupled receptors.

For the next data set, the system named is Mus musculus. Description: Induction of tear secretion in mouse lacking functional CFTR up to 250 pmol administered as single topical dose up to 6 hrs by phenol red thread test. As to conditions: in vivo, topical_or_ocular. Summed up: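 CF mice lacking functional CFTR; single ocular dose of 250 pmol in 2.5 μL ophthalmic vehicle, both eyes, vehicle control. Tear volume by phenol red thread 10 s in lateral canthus under isoflurane, measured before and at timed points after dosing. 5 mice, 10 eyes per condition.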

A short description of data set [3]: Solubility of the compound in phosphate buffered solution. Type of data set: physicochemical.
Data set [4] is filed under the species Homo sapiens. Briefly: Inhibition of calcium-activated chloride channel in human primary bronchial epithelial cells assessed as inhibition of ATP-induced short-circuit current at 10 uM preincubated for 10 mins followed by ATP addition by voltage clamp method. The procedure, abridged:
(§2)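 Primary human bronchial epithelial cells grown at air-liquid interface, mounted in Ussing chambers in symmetrical HCO3−-buffered solutions (95% O2/5% CO2, 37 °C), with Ag/AgCl electrodes. After 10 min preincubation with 10 µM compound, sequential additions were 20 µM amiloride, 20 µM forskolin, 10 µM CFTRinh-172 and 100 µM ATP. Traces represent two to four experiment sets.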

The next data set concerns HT-29. Briefly: Increase of iodide influx in human HT-29 cells expressing YFP at 10 uM measured after 10 mins for 2 to 12 sec by fluorescence assay. Type of data set: functional, cell-based. Summed up: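 HT-29 cells expressing YFP halide sensor, 10 μM compound, for non-TMEM16A calcium-activated chloride channel. Plate reader fluorescence quenching after iodide addition (activation) or iodide plus ATP addition (inhibition); initial rate of iodide influx computed as linear measure of channel function. Representative of two to four experiment sets.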

Data set [5] in a line: Elevation of cAMP level in Fischer rat thyroid cells co-expressing YFP and human CFTR at 10 uM incubated for 10 mins by immunoassay. Type of data set: ADME, cell-based. The conditions noted are these: thyroid cell. Summed up:
as §1

The species named for data set [6] is Homo sapiens. Description: Inhibition of ENaC in human primary bronchial epithelial cells assessed as effect on short-circuit current at 10 uM after 10 mins by voltage clamp method. The procedure, abridged:
as §2

Data set [7] has as its target T1, Anoctamin-1 (Homo sapiens) (UniProt Q5XXA6).
T1 sequence (whole entry): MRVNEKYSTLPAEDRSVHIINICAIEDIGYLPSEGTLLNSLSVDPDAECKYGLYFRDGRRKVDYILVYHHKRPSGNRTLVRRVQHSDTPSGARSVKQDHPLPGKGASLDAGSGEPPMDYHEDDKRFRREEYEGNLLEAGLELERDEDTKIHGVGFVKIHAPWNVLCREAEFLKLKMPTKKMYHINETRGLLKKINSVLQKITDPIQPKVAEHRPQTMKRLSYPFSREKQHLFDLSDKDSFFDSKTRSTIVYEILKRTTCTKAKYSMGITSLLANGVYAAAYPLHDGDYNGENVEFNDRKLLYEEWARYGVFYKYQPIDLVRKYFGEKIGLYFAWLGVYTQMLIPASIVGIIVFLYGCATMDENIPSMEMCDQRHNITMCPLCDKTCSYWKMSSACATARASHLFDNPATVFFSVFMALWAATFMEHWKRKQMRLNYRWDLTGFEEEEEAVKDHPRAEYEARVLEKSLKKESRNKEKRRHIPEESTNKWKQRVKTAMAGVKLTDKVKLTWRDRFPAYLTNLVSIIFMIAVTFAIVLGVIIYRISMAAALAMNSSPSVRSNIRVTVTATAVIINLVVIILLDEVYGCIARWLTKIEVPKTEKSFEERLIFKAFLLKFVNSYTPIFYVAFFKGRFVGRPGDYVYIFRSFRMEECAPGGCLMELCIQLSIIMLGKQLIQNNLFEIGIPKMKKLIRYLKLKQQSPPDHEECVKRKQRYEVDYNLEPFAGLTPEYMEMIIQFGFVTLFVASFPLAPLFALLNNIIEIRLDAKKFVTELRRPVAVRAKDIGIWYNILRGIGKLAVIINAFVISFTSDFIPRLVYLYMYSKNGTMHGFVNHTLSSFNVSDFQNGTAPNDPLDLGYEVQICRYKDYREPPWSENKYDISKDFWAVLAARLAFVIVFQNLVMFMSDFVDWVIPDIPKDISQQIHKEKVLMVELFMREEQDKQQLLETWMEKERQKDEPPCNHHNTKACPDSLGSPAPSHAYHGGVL
Briefly: Activation of human TMEM16A expressed in FRT cells co-expressing YFP assessed as increase in iodide influx at 10 uM measured after 10 mins for 2 to 12 sec by fluorescence assay. Type of data set: cell-based. Summed up:
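FRT cells stably coexpressing TMEM16A and YFP-H148Q; compound at 10 μM. Fluorescence quenching read in plate reader after iodide addition (activation) or iodide plus ATP addition (inhibition); initial rate of iodide influx computed as linear measure of channel function. Representative of two to four experiment sets.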

Data set [8] is described as follows: Suppression of ATP-stimulated elevation of cytoplasmic calcium level in Fischer rat thyroid cells co-expressing YFP and human CFTR at 10 uM incubated for 5 mins by fluo-4 dye based fluorescence assay. Type of data set: ADME. As to conditions: thyroid cell. The procedure, abridged:
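FRT cells in 96-well plates loaded with Fluo-4 NW, pretreated 5 min with 10 μM compound or control; 100 μM ATP added as calcium agonist. Fluorescence followed in plate reader with syringe pumps. Representative of two to four experiment sets.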

The nature of data set [9]: Cytotoxicity against Fischer rat thyroid cells assessed as effect on cell survival up to 10 uM after 8 hrs by alamar blue assay. Type of data set: cell-based. The procedure, abridged: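 FRT cells cultured overnight, then incubated 8 h with compound up to 10 μM; 33% DMSO as positive control. Viability read by Alamar Blue; mean ± SEM, n = 8.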
For data set [10], the species on record is Homo sapiens. Briefly: Inhibition of sodium/potassium pump in human primary bronchial epithelial cells assessed as effect on short-circuit current at 10 uM after 10 mins by voltage clamp method. The procedure, abridged:
as §2

For data set [11], the species on record is Homo sapiens. Briefly: Inhibition of potassium channel in human primary bronchial epithelial cells assessed as effect on short-circuit current at 10 uM after 10 mins by voltage clamp method. The procedure, abridged:
as §2

Activity calls are given as the source filed them. No cut-off for these calls is given here. Where only a bound is given, the exact number is not on record here.

With `CNc1nc(Nc2ccccc2)nc(OCC(F)(F)C(F)F)n1`, the Activity entry in data set [1] is “Dose-dependent effect”; in data set [2], “Non-Toxic”; in the data set with Mus musculus it was “Non-Toxic”; in [5], “Non-Toxic”; in data set [8], “Non-Toxic”; in data set [9], “Non-Toxic”. In data set [3], the solubility is at most 10 µM. The inhibition result in the data set listed under Homo sapiens [4], in the data set listed under Homo sapiens [6], in the data set listed under Homo sapiens [10] and in the data set listed under Homo sapiens [11] was “inactive” in each case. The result (with HT-29; in data set [7]) was inactive.
Regarding `CCN(CC)c1nc(Nc2ccc3ncsc3c2)nc(OC(C(F)(F)F)C(F)(F)F)n1`, the Activity entry in data set [1] was “Dose-dependent effect”; in data set [2], “Non-Toxic”; in [5] it was “Non-Toxic”; in [8] it was “Non-Toxic”; in data set [9], “Non-Toxic”. The same compound yielded a solubility in [3] of at most 10 µM. Besides, the inhibition entry in the data set listed under Homo sapiens [4], in the data set filed under Homo sapiens [6], in the data set listed under Homo sapiens [10] and in the data set listed under Homo sapiens [11] was “inactive” each time. For the same compound, the result (with HT-29; in [7]) was inactive.

Broadly, the solubility is the concentration that dissolves in the medium under given conditions. The low end stands for a poorly soluble substance, the high end for a readily soluble substance.
